Active and inactive are the calls of the source. The calls are words filed in the database; no cut-off is given here.
Experiments:
P2Y purinoceptor 1 [1] = biological target: T1, P2Y purinoceptor 1 (Homo sapiens, UniProt P47900); assay: Antagonist activity at human platelet P2Y1 receptor assessed as inhibition of ADP-induced increase in cytosolic calcium level by FLUO-4 staining based flow cytometric analysis; assay type: functional
Summary of the method: (§1)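 Stimulus was extracellular Ca2+ uptake on 1 μM test compound (P2X1, scaled to 20 μM β,γ-CH2-ATP as 100%, selective P2Y1 inhibitor control), or 3 μM ADP (P2Y1 antagonism; omitted for agonism).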

Plasma [2] = assay: Drug level in rat plasma treated with P'1,P'4-di-(2 methylthio-5'-adenosine) P'1,P'4-dithio-P'2,P'3-chloromethylenetetraphosphate, sodium salt at 50 uM after 77 hrs by HPLC analysis; assay type: ADME, cell-free
Summary of the method: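 Frozen pooled heparinised rat or human plasma, thawed and warmed 5 min at 37 °C, spiked to 50 μM final compound (from 10 mM saline stock), held at 37 °C up to 77 h; heat-denatured plasma as chemical control; aliquots quenched with MeCN, ultrafiltered, dried, redissolved in pH 8.5 phosphate/EDTA; isocratic RP-HPLC, 273 nm; metabolites confirmed by reference compounds and LCMS; peak areas internally normalised.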

P2Y purinoceptor 1 [3] = biological target: T1, P2Y purinoceptor 1; assay: Agonist activity at human platelet P2Y1 receptor assessed as increase in cytosolic calcium level by FLUO-4 staining based flow cytometric analysis; assay type: functional; summary of the method: as §1
P2Y purinoceptor 12 [4] = biological target: T2, P2Y purinoceptor 12 (Homo sapiens, UniProt Q9H244); assay: Antagonist activity at human platelet P2Y12 receptor assessed as inhibition of ADP-mediated decrease in intra-platelet phosphorylated VASP by flow cytometric analysis
[5] = biological target: T3, P2X purinoceptor 1 (Homo sapiens) (UniProt P51575); assay: Agonist activity at human platelet P2X1 receptor assessed as increase in cytosolic calcium level at 1 uM by […] staining based flow cytometric analysis relative to beta,gamma-CH2-ATP; summary of the method: as §1
T3 sequence (whole entry): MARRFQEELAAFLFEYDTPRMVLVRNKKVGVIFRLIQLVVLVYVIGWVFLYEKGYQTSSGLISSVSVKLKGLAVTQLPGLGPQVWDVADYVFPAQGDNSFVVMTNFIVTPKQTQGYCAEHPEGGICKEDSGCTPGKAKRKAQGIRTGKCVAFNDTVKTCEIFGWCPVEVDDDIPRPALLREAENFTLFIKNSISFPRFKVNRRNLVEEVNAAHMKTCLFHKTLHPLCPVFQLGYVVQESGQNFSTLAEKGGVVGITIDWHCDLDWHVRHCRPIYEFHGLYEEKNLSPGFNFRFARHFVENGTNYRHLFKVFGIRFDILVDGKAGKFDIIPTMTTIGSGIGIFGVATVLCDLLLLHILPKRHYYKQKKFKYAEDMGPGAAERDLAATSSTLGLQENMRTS

P2Y purinoceptor 12 [6] = biological target: T2, P2Y purinoceptor 12; assay: Agonist activity at human platelet P2Y12 receptor assessed as decrease in intra-platelet phosphorylated VASP by flow cytometric analysis
Platelet = assay: Anti-aggregatory activity in human platelet rich plasma assessed as inhibition of ADP-induced platelet shape change; assay type: functional, cell-free
[7] = Anti-aggregatory activity in human platelet rich plasma assessed as inhibition of 20 uM ADP-induced platelet aggregation by optical aggregometric analysis; assay type: functional, cell-free
[8] = Anti-aggregatory activity in human platelet rich plasma assessed as inhibition of 20 uM ADP-induced platelet aggregation preincubated for 15 mins by optical aggregometric analysis; assay type: functional, cell-free
[9] = Anti-aggregatory activity in human platelet rich plasma assessed as inhibition of ADP-induced platelet aggregation by optical aggregometry; assay type: functional, cell-free
Plasma [10] = assay: Half life in rat plasma at 50 uM measured at 1 to 4 hrs; assay type: ADME, cell-free
Plasma [11] = assay: Half life in human plasma at 50 uM measured at 1 to 4 hrs; assay type: ADME, cell-free
Plasma [12] = assay: Metabolic stability in rat plasma assessed as first order elimination rate constant at 50 uM measured at 1 to 4 hrs; assay type: ADME, cell-free
Plasma [13] = assay: Metabolic stability in human plasma assessed as first order elimination rate constant at 50 uM measured at 1 to 4 hrs; assay type: ADME, cell-free

T1 sequence (P47900 whole entry): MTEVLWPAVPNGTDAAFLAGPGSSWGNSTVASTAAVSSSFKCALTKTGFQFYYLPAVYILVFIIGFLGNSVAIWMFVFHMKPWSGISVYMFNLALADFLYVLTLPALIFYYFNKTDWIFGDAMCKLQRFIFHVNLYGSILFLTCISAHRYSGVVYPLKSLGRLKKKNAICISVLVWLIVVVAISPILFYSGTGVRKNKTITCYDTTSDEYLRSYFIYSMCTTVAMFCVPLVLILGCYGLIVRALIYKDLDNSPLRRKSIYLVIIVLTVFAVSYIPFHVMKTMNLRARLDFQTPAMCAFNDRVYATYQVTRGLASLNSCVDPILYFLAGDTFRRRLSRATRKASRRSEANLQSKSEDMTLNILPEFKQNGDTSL
T2 sequence (Q9H244 whole entry): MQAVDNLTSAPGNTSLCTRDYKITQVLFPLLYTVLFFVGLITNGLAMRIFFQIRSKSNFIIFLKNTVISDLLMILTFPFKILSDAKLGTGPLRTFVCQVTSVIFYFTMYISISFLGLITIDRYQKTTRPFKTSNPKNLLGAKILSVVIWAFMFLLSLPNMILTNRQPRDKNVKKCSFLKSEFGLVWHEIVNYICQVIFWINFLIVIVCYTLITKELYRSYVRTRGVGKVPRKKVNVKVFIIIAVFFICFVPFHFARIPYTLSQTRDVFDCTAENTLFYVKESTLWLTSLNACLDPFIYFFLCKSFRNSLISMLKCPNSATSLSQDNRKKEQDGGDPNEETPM

| SMILES | IC50 (P2Y purinoceptor 1 [1]) | Activity (P2Y purinoceptor 1 [3]) | IC50 (P2Y purinoceptor 12 [4]) | Activity [5] | Activity (P2Y purinoceptor 12 [6]) | IC50 [7] | IC50 [8] | Drug metabolism (Plasma [2]) | inhibition (Platelet) | IC50 [9] | t1/2 (Plasma [10]) | t1/2 (Plasma [11]) | Kel (Plasma [12]) | Kel (Plasma [13]) |
| --- | --- | --- | --- | --- | --- | --- | --- | --- | --- | --- | --- | --- | --- | --- |
| CNc1ncnc2c1ncn2[C@H]1C[C@H](OP(=O)(O)O)[C@@H](COP(=O)(O)O)O1 | 2250 nM | – | – | – | – | – | – | – | – | – | – | – | – | – |
| CSc1nc(N)c2ncn([C@@H]3O[C@H](COP(O)(O)=S)[C@@H](O)[C@H]3O)c2n1 | – | – | – | – | – | – | – | metabolite_detected | – | – | – | – | – | – |
| CSc1nc(N)c2ncn([C@@H]3O[C@H](COP(=O)(O)OP(=O)(O)C(Cl)P(=O)(O)OP(=O)(O)OC[C@H]4O[C@@H](n5cnc6c(N)nc(SC)nc65)[C@H](O)[C@@H]4O)[C@@H](O)[C@H]3O)c2n1 (some centres not stated) | 29000 nM | inactive | 310 nM | – | inactive | – | – | – | Active | – | – | – | – | – |
| CCCCCSc1nc(N)c2ncn([C@@H]3O[C@H](COP(=O)(S)OP(=O)(O)C(Cl)P(=O)(O)OP(=O)(S)OC[C@H]4O[C@@H](n5cnc6c(N)nc(SCCCCC)nc65)[C@H](O)[C@@H]4O)[C@@H](O)[C@H]3O)c2n1 (mixture of isomers) | 4210 nM | inactive | 3100 nM | 4.7% | inactive | – | – | – | Active | – | – | – | – | – |
| Nc1nc(SCCC(F)(F)F)nc2c1ncn2[C@@H]1O[C@H](COP(=O)(S)OP(=O)(O)C(Cl)P(=O)(O)OP(=O)(S)OC[C@H]2O[C@@H](n3cnc4c(N)nc(SCCC(F)(F)F)nc43)[C@H](O)[C@@H]2O)[C@@H](O)[C@H]1O (mixture of isomers) | 5200 nM | inactive | 210 nM | 4.7% | inactive | – | – | – | Active | – | – | – | – | – |
| CSc1nc(N)c2ncn([C@@H]3O[C@H](COP(=O)(S)OP(=O)(O)C(Cl)(Cl)P(=O)(O)OP(=O)(S)OC[C@H]4O[C@@H](n5cnc6c(N)nc(SC)nc65)[C@H](O)[C@@H]4O)[C@@H](O)[C@H]3O)c2n1 (mixture of isomers) | 1020 nM | inactive | 1120 nM | 3.3% | inactive | – | – | – | Active | – | – | – | – | – |
| CCCNc1ncnc2c1ncn2[C@@H]1O[C@H](COP(=O)(S)OP(=O)(O)C(Cl)P(=O)(O)OP(=O)(S)OC[C@H]2O[C@@H](n3cnc4c(NCCC)ncnc43)[C@H](O)[C@@H]2O)[C@@H](O)[C@H]1O (mixture of isomers) | 8800 nM | inactive | 156000 nM | -0.01% | inactive | – | – | – | Active | – | – | – | – | – |
| CSc1nc(N)c2ncn([C@@H]3O[C@H](COP(=O)(S)OP(=O)(O)OP(=O)(O)OP(=O)(S)OC[C@H]4O[C@@H](n5cnc6c(N)nc(SC)nc65)[C@H](O)[C@@H]4O)[C@@H](O)[C@H]3O)c2n1 (mixture of isomers) | 160 nM | inactive | 2400 nM | 3% | inactive | – | – | – | Active | – | – | – | – | – |
| Nc1ncnc2c1ncn2[C@@H]1O[C@H](COP(=O)(S)OP(=O)(O)C(Cl)P(=O)(O)OP(=O)(S)OC[C@H]2O[C@@H](n3cnc4c(N)ncnc43)[C@H](O)[C@@H]2O)[C@@H](O)[C@H]1O (mixture of isomers) | 10200 nM | – | – | – | – | – | – | – | – | – | – | – | – | – |
| CSc1nc(N)c2ncn([C@@H]3O[C@H](COP(=O)([S-])OP(=O)([O-])C(Cl)P(=O)([O-])OP(=O)([S-])OC[C@H]4O[C@@H](n5cnc6c(N)nc(SC)nc65)[C@H](O)[C@@H]4O)[C@@H](O)[C@H]3O)c2n1.[Na+].[Na+].[Na+].[Na+] (single isomer, unassigned; diastereomer 1) | – | – | – | – | – | – | – | – | – | 76 nM | 100.5 h | 71 h | 0.0069 h⁻¹ | 0.00976 h⁻¹ |
| CSc1nc(N)c2ncn([C@@H]3O[C@H](COP(=O)([S-])OP(=O)([O-])C(Cl)P(=O)([O-])OP(=O)([S-])OC[C@H]4O[C@@H](n5cnc6c(N)nc(SC)nc65)[C@H](O)[C@@H]4O)[C@@H](O)[C@H]3O)c2n1.[Na+].[Na+].[Na+].[Na+] (single isomer, unassigned; diastereomer 2) | – | – | – | – | – | – | – | – | – | 83 nM | 5.06 h | 40.6 h | 0.137 h⁻¹ | 0.0171 h⁻¹ |
| CSc1nc(N)c2ncn([C@@H]3O[C@H](COP(=O)([S-])OP(=O)([O-])C(Cl)P(=O)([O-])OP(=O)([S-])OC[C@H]4O[C@@H](n5cnc6c(N)nc(SC)nc65)[C@H](O)[C@@H]4O)[C@@H](O)[C@H]3O)c2n1.[Na+].[Na+].[Na+].[Na+] (single isomer, unassigned; diastereomer 3) | – | – | – | – | – | – | – | – | – | 64 nM | 5.4 h | 31.9 h | 0.128 h⁻¹ | 0.0217 h⁻¹ |
| CSc1nc(N)c2ncn([C@@H]3O[C@H](COP(=O)([S-])OP(=O)([O-])C(Cl)P(=O)([O-])OP(=O)([S-])OC[C@H]4O[C@@H](n5cnc6c(N)nc(SC)nc65)[C@H](O)[C@@H]4O)[C@@H](O)[C@H]3O)c2n1.[Na+].[Na+].[Na+].[Na+] (single isomer, unassigned; diastereomer 4) | – | – | – | – | – | – | – | – | – | 110 nM | 1.37 h | 16.4 h | 0.508 h⁻¹ | 0.0424 h⁻¹ |

Continued by falling IC50 (P2Y purinoceptor 1 [1]), values first:

| IC50 (P2Y purinoceptor 1 [1]) | Activity (P2Y purinoceptor 1 [3]) | IC50 (P2Y purinoceptor 12 [4]) | Activity [5] | Activity (P2Y purinoceptor 12 [6]) | IC50 [7] | IC50 [8] | SMILES | Drug metabolism (Plasma [2]) | inhibition (Platelet) | IC50 [9] | t1/2 (Plasma [10]) | t1/2 (Plasma [11]) | Kel (Plasma [12]) | Kel (Plasma [13]) |
| --- | --- | --- | --- | --- | --- | --- | --- | --- | --- | --- | --- | --- | --- | --- |
| 7370 nM | inactive | 9300 nM | 0.07% | inactive | – | – | Nc1nc(Cl)nc2c1ncn2[C@@H]1O[C@H](COP(=O)(S)OP(=O)(O)C(Cl)P(=O)(O)OP(=O)(S)OC[C@H]2O[C@@H](n3cnc4c(N)nc(Cl)nc43)[C@H](O)[C@@H]2O)[C@@H](O)[C@H]1O (mixture of isomers) | – | Active | – | – | – | – | – |
| 6300 nM | inactive | 1020 nM | 31% | inactive | – | – | CCCSc1nc(N)c2ncn([C@@H]3O[C@H](COP(=O)(S)OP(=O)(O)C(Cl)P(=O)(O)OP(=O)(S)OC[C@H]4O[C@@H](n5cnc6c(N)nc(SCCC)nc65)[C@H](O)[C@@H]4O)[C@@H](O)[C@H]3O)c2n1 (mixture of isomers) | – | Active | – | – | – | – | – |
| 4900 nM | inactive | 1400 nM | 48% | inactive | – | – | CSc1nc(N)c2ncn([C@@H]3O[C@H](COP(=O)(O)OP(=O)(O)OP(=O)(O)OP(=O)(O)OC[C@H]4O[C@@H](n5cnc6c(N)nc(SC)nc65)[C@H](O)[C@@H]4O)[C@@H](O)[C@H]3O)c2n1 | – | Active | – | – | – | – | – |
| 2650 nM | inactive | 1350 nM | 0.69% | inactive | – | – | Nc1nc(I)nc2c1ncn2[C@@H]1O[C@H](COP(=O)(S)OP(=O)(O)C(Cl)P(=O)(O)OP(=O)(S)OC[C@H]2O[C@@H](n3cnc4c(N)nc(I)nc43)[C@H](O)[C@@H]2O)[C@@H](O)[C@H]1O (mixture of isomers) | – | Active | – | – | – | – | – |
| 2240 nM | inactive | 340 nM | 1.8% | inactive | 6220 nM | 4520 nM | Nc1nc(Br)nc2c1ncn2[C@@H]1O[C@H](COP(=O)(S)OP(=O)(O)C(Cl)P(=O)(O)OP(=O)(S)OC[C@H]2O[C@@H](n3cnc4c(N)nc(Br)nc43)[C@H](O)[C@@H]2O)[C@@H](O)[C@H]1O (mixture of isomers) | – | Active | – | – | – | – | – |
| 1970 nM | inactive | > 200000 nM | 0.31% | inactive | – | – | CNc1ncnc2c1ncn2[C@@H]1O[C@H](COP(=O)(S)OP(=O)(O)C(Cl)P(=O)(O)OP(=O)(S)OC[C@H]2O[C@@H](n3cnc4c(NC)ncnc43)[C@H](O)[C@@H]2O)[C@@H](O)[C@H]1O (mixture of isomers) | – | Active | – | – | – | – | – |
| 360 nM | inactive | 730 nM | 92% | inactive | – | – | CNc1nc(SC)nc2c1ncn2[C@@H]1O[C@H](COP(=O)(S)OP(=O)(O)C(Cl)P(=O)(O)OP(=O)(S)OC[C@H]2O[C@@H](n3cnc4c(NC)nc(SC)nc43)[C@H](O)[C@@H]2O)[C@@H](O)[C@H]1O (some centres not stated) | – | Active | – | – | – | – | – |

Reference: ChEMBL document CHEMBL3745686 (Eur J Med Chem, 2016)
